Active and inactive are the calls of the source. The calls are words filed in the database; no cut-off is given here.

The test system of one experiment is Thermus aquaticus. Kind of experiment: (§1) Inhibition of Thermus aquaticus DNA polymerase by PCR analysis. In outline:
(§2)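 Taq DNA polymerase (2.5 U) run in PCR mix of 40 mM Tris-acetate pH 8.3, 15 mM MgCl2, […], 2.5 mM each dNTP. Compounds were dissolved in DMSO and tested at varying concentrations, with 1:2 serial dilutions. Cycling was 35 cycles: 95 °C 1 min, 56 °C annealing, 72 °C 90 s. Read-out was densitometry of ethidium bromide-stained agarose gel bands. IC50 was interpolated from plots of activity versus inhibitor concentration.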
For `CC(=O)OC[C@]12O[C@H]1[C@H](O)[C@@H]1C=CO[C@@H](O[C@@H]3O[C@H](CO)[C@@H](O)[C@H](O)[C@H]3O)[C@@H]12`, the inhibition entry is “inactive”.
As to `O=C(OC[C@H]1O[C@@H](O[C@@H]2OC=C[C@H]3[C@@H](OC(=O)c4ccccc4)[C@@H]4O[C@]4(COC(=O)c4ccccc4)[C@@H]23)[C@H](O)[C@@H](OC(=O)c2ccccc2)[C@@H]1OC(=O)c1ccccc1)c1ccccc1`, the inhibition entry is “inactive”.
As to `CC(C)(C)[Si](OC[C@H]1O[C@@H](O[C@@H]2OC=C[C@H]3[C@@H](O[Si](c4ccccc4)(c4ccccc4)C(C)(C)C)[C@@H]4O[C@]4(CO[Si](c4ccccc4)(c4ccccc4)C(C)(C)C)[C@@H]23)[C@H](O)[C@@H](O[Si](c2ccccc2)(c2ccccc2)C(C)(C)C)[C@@H]1O)(c1ccccc1)c1ccccc1`, the inhibition result is “inactive”.
For the compound `CC(=O)OC[C@H]1O[C@@H](O[C@@H]2OC=C[C@H]3[C@@H](OC(C)=O)[C@@H]4O[C@]4(COC(C)=O)[C@@H]23)[C@H](O)[C@@H](O)[C@@H]1O`, the inhibition result was “inactive”.
The same measure, in the same setting: in the case of `CC(=O)OC[C@H]1O[C@@H](O[C@@H]2OC=C[C@H]3[C@@H](OC(C)=O)[C@@H]4O[C@]4(COC(C)=O)[C@@H]23)[C@H](OC(C)=O)[C@@H](OC(C)=O)[C@@H]1OC(C)=O` it was “inactive”; in that of `CC(C)(C)[Si](OC[C@H]1O[C@@H](O[C@@H]2OC=C[C@H]3[C@@H](O[Si](c4ccccc4)(c4ccccc4)C(C)(C)C)[C@@H]4O[C@]4(CO[Si](c4ccccc4)(c4ccccc4)C(C)(C)C)[C@@H]23)[C@H](O)[C@@H](O)[C@@H]1O)(c1ccccc1)c1ccccc1`, “inactive”.

Molecular target in the next experiment: not listed separately
The experiment is described as §1. The method, boiled down: as §2
Turning to `OCC1O[C@@H](O[C@@H]2OC=C[C@H]3[C@@H](O)[C@@H]4O[C@]4(CO)[C@@H]23)C(O)C(O)[C@@H]1O` (single isomer, unassigned), inhibition was half-maximal at 21.6 µM (IC50).
On the same count and under the same terms, in the case of `CC(C)(C)[Si](C)(C)OC[C@]12O[C@H]1[C@H](O[Si](C)(C)C(C)(C)C)[C@@H]1C=CO[C@@H](O[C@@H]3O[C@H](CO)[C@@H](O)[C@H](O)[C@H]3O)[C@@H]12` it was 78.1 µM; in that of `CC(C)(C)[Si](C)(C)OC[C@H]1O[C@@H](O[C@@H]2OC=C[C@H]3[C@@H](O[Si](C)(C)C(C)(C)C)[C@@H]4O[C@]4(CO[Si](C)(C)C(C)(C)C)[C@@H]23)[C@H](O)[C@@H](O)[C@@H]1O`, 5.57 µM.

Values taken from ChEMBL document CHEMBL3393006, “A new iridoid, verbascoside and derivatives with inhibitory activity against Taq DNA polymerase” (Bioorg Med Chem Lett, 2015).
